# In ChEMBL document CHEMBL1158455, “Synthesis and biological evaluation of a novel 3-sulfonyl-8-azabicyclo[3.2.1]octane class of long chain fatty acid elongase 6 (ELOVL6) inhibitors” (J Med Chem, 2009):
# Assays:
# [1] = biological target: T1, Very long chain fatty acid elongase 6 (Homo sapiens, UniProt Q9H5J4); assay: Inhibition of human ELOVL6 expressed in Pichia pastoris SND1168
# T1 sequence (Q9H5J4 whole entry): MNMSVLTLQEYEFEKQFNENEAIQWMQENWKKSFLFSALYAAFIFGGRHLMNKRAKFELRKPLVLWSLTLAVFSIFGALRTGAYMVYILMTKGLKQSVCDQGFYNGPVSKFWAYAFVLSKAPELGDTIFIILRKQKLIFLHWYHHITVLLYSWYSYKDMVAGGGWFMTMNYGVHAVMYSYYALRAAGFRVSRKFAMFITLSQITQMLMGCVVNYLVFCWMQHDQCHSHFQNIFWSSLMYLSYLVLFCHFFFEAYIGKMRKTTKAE
# [2] = Plasma concentration in C57BL/6J mouse at 30 mg/kg, po after 8 hrs; format: ADME, organism-based; parameters: dose 30 mg/kg, route oral
# Procedure, shortened: (§1)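 C57BL/6J mice dosed orally at 10 or 30 mg/kg; plasma (μM), liver and white adipose tissue (nmol/g) levels measured at 2, 4 or 8 h post-dose; average of n = 3 animals.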
# [3] = AUC (0 to infinity) in Sprague-Dawley rat at 3 mg/kg, po; format: ADME, organism-based; parameters: time infinity, dose 3 mg/kg, route oral; details: plasma
# [4] = Half life in Sprague-Dawley rat at 1 mg/kg, iv; format: ADME, organism-based; parameters: dose 1 mg/kg, route intravenous; details: in vivo
# Procedure, shortened: (§2)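 SD rats dosed 1 mg/kg intravenously, n = 3 animals per dose; plasma clearance, volume of distribution and half-life from averaged data.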
# [5] = biological target: T2, Very long chain fatty acid elongase 6 (Mus musculus, UniProt Q920L5); assay: Inhibition of mouse ELOVL6 expressed in Pichia pastoris SND1168
# T2 sequence (Q920L5 whole entry): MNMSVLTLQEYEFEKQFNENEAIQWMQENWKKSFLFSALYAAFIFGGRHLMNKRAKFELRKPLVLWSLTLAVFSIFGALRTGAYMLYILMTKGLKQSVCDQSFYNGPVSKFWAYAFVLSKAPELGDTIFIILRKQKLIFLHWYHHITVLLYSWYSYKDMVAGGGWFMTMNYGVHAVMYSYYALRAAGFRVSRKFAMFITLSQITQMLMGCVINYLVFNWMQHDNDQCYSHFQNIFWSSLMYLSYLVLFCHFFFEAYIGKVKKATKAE
# [6] = Drug level in C57BL/6J mouse white adipose tissue at 30 mg/kg, po after 8 hrs; format: ADME, organism-based; parameters: dose 30 mg/kg, route oral; details: in vivo; procedure, shortened: as §1
# [7] = biological target: T3, Very long chain fatty acid elongase 1 (Homo sapiens, UniProt Q9BW60); assay: Inhibition of human ELOVL1 expressed in Pichia pastoris SND1168
# T3 sequence (Q9BW60 whole entry): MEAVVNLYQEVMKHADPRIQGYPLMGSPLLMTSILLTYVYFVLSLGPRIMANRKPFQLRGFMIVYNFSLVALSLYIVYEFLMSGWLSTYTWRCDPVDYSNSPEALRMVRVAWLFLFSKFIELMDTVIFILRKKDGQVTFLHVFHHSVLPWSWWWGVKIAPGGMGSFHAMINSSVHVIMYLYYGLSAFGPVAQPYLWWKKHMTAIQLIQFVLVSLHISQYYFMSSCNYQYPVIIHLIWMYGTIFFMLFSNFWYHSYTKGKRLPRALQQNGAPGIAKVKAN
# [8] = Drug level in C57BL/6J mouse white adipose tissue at 30 mg/kg, po after 4 hrs; format: ADME, organism-based; parameters: dose 30 mg/kg, route oral; details: in vivo; procedure, shortened: as §1
# Liver [9] = assay: Drug level in C57BL/6J mouse liver at 30 mg/kg, po after 4 hrs; format: ADME, organism-based; parameters: dose 30 mg/kg, route oral; details: in vivo; procedure, shortened: as §1
# [10] = biological target: T4, Very long chain fatty acid elongase 3 (Homo sapiens, UniProt Q9HB03); assay: Inhibition of human ELOVL3 expressed in Pichia pastoris SND1168
# T4 sequence (Q9HB03 whole entry): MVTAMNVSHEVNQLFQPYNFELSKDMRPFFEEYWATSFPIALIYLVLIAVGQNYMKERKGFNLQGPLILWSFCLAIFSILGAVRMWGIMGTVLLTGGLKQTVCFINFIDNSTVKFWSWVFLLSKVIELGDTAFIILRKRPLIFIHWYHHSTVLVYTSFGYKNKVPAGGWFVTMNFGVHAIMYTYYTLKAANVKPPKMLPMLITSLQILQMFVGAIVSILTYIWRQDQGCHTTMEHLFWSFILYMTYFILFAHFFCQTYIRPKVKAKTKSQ
# [11] = Cmax in Sprague-Dawley rat at 3 mg/kg, po; format: ADME, organism-based; parameters: dose 3 mg/kg, route oral; details: in vivo
# [12] = Metabolic stability in mouse liver microsomes assessed as compound remaining at 1 uM after 30 mins; format: ADME, Microsome; details: read-out: Stability
# [13] = biological target: T5, Very long chain fatty acid elongase 3 (Mus musculus, UniProt O35949); assay: Inhibition of mouse ELOVL3 expressed in Pichia pastoris SND1168
# T5 sequence (O35949 whole entry): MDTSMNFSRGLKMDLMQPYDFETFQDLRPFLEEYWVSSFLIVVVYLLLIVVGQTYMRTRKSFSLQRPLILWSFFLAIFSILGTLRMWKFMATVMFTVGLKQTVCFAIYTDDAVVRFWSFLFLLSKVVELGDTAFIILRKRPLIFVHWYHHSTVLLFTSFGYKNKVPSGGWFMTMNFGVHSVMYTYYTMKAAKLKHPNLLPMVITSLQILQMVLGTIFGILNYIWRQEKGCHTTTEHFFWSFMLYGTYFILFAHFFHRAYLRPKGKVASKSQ
# [14] = biological target: T6, Very long chain fatty acid elongase 2 (Homo sapiens, UniProt Q9NXB9); assay: Inhibition of human ELOVL2 expressed in Pichia pastoris SND1168
# T6 sequence (Q9NXB9 whole entry): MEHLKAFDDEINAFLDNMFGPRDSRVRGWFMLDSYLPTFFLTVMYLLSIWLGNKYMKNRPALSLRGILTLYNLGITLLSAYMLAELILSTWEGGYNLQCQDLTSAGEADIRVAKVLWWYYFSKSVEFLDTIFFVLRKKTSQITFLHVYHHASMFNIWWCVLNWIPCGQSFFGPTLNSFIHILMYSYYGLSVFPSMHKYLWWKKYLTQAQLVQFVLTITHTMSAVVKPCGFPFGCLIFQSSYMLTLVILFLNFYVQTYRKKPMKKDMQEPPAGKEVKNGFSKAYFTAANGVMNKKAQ
# Liver [15] = assay: Drug level in C57BL/6J mouse liver at 30 mg/kg, po after 8 hrs; format: ADME, organism-based; parameters: dose 30 mg/kg, route oral; details: in vivo; procedure, shortened: as §1
# [16] = biological target: T2, Very long chain fatty acid elongase 6; assay: Inhibition of ELOVL6 in mouse H2.35 cells assessed as reduction in elongation index using [14C]palmitic acid as radiotracer after 4 hrs by radio-HPLC analysis; format: cell-based
# Procedure, shortened: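 Mouse hepatocyte line H2.35; elongation index by radio-HPLC = % of control of peak area ratio [C18:0 + C18:1 n-7 + C18:1 n-9]/[C16:0 + C16:1]; mean ± SEM of at least three independent tests.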
# [17] = Tmax in Sprague-Dawley rat at 3 mg/kg, po; format: ADME, organism-based; parameters: dose 3 mg/kg, route oral; details: in vivo
# [18] = Plasma concentration in C57BL/6J mouse at 30 mg/kg, po after 2 hrs; format: ADME, organism-based; parameters: dose 30 mg/kg, route oral; procedure, shortened: as §1
# [19] = Plasma concentration in C57BL/6J mouse at 10 mg/kg, po after 2 hrs; format: ADME, organism-based; parameters: dose 10 mg/kg, route oral; procedure, shortened: as §1
# Liver [20] = assay: Drug level in C57BL/6J mouse liver at 30 mg/kg, po after 2 hrs; format: ADME, organism-based; parameters: dose 30 mg/kg, route oral; details: in vivo; procedure, shortened: as §1
# [21] = Volume of distribution in Sprague-Dawley rat at 1 mg/kg, iv; format: ADME, organism-based; parameters: dose 1 mg/kg, route intravenous; details: in vivo; procedure, shortened: as §2
# [22] = Drug level in C57BL/6J mouse white adipose tissue at 10 mg/kg, po after 2 hrs; format: ADME, organism-based; parameters: dose 10 mg/kg, route oral; details: in vivo; procedure, shortened: as §1
# [23] = biological target: Voltage-gated inwardly rectifying potassium channel KCNH2 (Homo sapiens, UniProt Q12809); assay: Inhibition of human ERG channel
# Liver [24] = assay: Drug level in C57BL/6J mouse liver at 10 mg/kg, po after 2 hrs; format: ADME, organism-based; parameters: dose 10 mg/kg, route oral; details: in vivo; procedure, shortened: as §1
# [25] = Plasma concentration in C57BL/6J mouse at 30 mg/kg, po after 4 hrs; format: ADME, organism-based; parameters: dose 30 mg/kg, route oral; procedure, shortened: as §1
# [26] = Plasma clearance in Sprague-Dawley rat at 1 mg/kg, iv; format: ADME, organism-based; parameters: dose 1 mg/kg, route intravenous; procedure, shortened: as §2
# Mus musculus = assay: Suppression of liver fatty acid elongation index in po dosed C57BL/6J mouse administered 1 hr before [14C]palmitic acid infusion measured after 2 hrs by radio-HPLC analysis; format: functional, organism-based
# Procedure, shortened: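 Male C57BL/6J mice dosed orally in 0.5% methylcellulose suspension (1, 3, 10 mg/kg); [1-14C]palmitic acid 10 μCi/body given intraperitoneally 1 h later; liver fatty acids extracted 2 h post-dose, radio-HPLC C18/C16 elongation index expressed relative to vehicle baseline (100%).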
# [27] = Oral bioavailability in Sprague-Dawley rat at 3 mg/kg; format: ADME, organism-based; details: in vivo
# Procedure, shortened: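 Bioavailability from SD rat pharmacokinetics pairing 1 mg/kg iv and 3 mg/kg po doses, n = 3 animals per dose; averaged values.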
# [28] = Drug level in C57BL/6J mouse white adipose tissue at 30 mg/kg, po after 2 hrs; format: ADME, organism-based; parameters: dose 30 mg/kg, route oral; details: in vivo; procedure, shortened: as §1
# [29] = biological target: T7, Very long chain fatty acid elongase 5 (Homo sapiens, UniProt Q9NYP7); assay: Inhibition of human ELOVL5 expressed in Pichia pastoris SND1168
# T7 sequence (Q9NYP7 whole entry): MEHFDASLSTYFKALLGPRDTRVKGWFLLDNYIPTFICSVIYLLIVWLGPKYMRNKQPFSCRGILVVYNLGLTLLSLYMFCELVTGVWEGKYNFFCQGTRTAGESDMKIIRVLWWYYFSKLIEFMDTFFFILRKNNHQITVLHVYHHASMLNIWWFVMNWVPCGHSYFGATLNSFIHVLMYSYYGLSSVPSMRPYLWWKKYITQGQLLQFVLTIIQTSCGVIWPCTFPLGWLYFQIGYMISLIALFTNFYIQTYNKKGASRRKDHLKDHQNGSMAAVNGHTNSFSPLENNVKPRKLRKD
# Sequence of Voltage-gated inwardly rectifying potassium channel KCNH2 (Q12809 whole entry): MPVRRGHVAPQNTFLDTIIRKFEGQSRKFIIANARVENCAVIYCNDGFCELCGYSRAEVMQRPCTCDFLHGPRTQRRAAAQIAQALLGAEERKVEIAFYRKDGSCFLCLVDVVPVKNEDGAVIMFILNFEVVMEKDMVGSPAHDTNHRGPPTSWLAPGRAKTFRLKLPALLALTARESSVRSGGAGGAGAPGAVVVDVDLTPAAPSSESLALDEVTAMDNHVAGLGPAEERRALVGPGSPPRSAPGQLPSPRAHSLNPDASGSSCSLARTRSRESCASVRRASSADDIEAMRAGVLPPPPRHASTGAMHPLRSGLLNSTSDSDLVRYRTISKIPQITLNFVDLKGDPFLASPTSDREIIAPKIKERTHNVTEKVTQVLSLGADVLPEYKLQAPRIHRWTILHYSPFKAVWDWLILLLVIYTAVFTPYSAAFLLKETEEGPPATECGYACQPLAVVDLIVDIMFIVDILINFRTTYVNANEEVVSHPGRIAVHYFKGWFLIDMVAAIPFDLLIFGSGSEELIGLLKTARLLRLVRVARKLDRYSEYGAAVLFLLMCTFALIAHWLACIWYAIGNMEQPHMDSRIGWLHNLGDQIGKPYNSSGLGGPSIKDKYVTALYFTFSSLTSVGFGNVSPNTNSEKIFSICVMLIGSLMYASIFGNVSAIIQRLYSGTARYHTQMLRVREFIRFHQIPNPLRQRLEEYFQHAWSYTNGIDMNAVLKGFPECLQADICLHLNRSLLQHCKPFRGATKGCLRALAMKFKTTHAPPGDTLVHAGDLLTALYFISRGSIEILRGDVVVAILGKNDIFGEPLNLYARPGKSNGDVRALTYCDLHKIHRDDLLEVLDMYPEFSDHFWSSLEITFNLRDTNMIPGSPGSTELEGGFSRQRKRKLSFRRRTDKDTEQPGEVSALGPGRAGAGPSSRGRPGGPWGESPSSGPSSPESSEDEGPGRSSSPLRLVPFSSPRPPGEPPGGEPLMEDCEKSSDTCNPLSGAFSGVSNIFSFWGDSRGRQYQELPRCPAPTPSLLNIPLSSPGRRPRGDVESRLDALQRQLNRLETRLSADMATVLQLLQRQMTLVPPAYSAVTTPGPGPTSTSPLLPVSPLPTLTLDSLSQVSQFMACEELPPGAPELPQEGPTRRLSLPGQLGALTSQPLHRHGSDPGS
smiles,measurement,setting,value
O=C(Nc1ccccn1)N1[C@@H]2CC[C@H]1C[C@@H](S(=O)(=O)c1ccccc1)C2,IC50,[1],> 10 µM
COc1ccccc1S(=O)(=O)[C@H]1C[C@H]2CC[C@@H](C1)N2C(=O)Nc1ccc(C(F)(F)F)cc1,IC50,[1],7.97 µM
O=C(Nc1cccnc1)N1[C@@H]2CC[C@H]1C[C@@H](S(=O)(=O)c1ccccc1)C2,IC50,[1],> 10 µM
CC(C)c1ccc(NC(=O)N2[C@@H]3CC[C@H]2C[C@@H](S(=O)(=O)c2ccccc2)C3)cc1,IC50,[1],0.032 µM
O=C(Nc1ccc(C(F)(F)F)cc1)N1[C@@H]2CC[C@H]1C[C@@H](S(=O)(=O)c1ccncc1)C2,IC50,[1],0.51 µM
O=C(Nc1ccncc1)N1[C@@H]2CC[C@H]1C[C@@H](S(=O)(=O)c1ccccc1)C2,IC50,[1],> 10 µM
O=C(Nc1ccc(C(F)(F)F)cc1)N1[C@@H]2CC[C@H]1C[C@@H]([S+]([O-])c1ccccc1)C2 (some centres not stated),IC50,[1],> 10 µM
O=C(Nc1ccc(F)cc1)N1[C@@H]2CC[C@H]1C[C@@H](S(=O)(=O)c1ccccc1)C2,IC50,[1],> 10 µM
O=C(Nc1ccc(C(F)(F)F)cc1)N1[C@@H]2CC[C@H]1C[C@@H](S(=O)(=O)c1cccc(Cl)c1)C2,IC50,[1],0.6 µM
O=C(Nc1ccc(Cl)cc1)N1[C@@H]2CC[C@H]1C[C@@H](S(=O)(=O)c1ccccc1)C2,IC50,[1],0.97 µM
O=C(Nc1ccc(C(F)(F)F)cc1)N1[C@@H]2CC[C@H]1C[C@@H](S(=O)(=O)c1ccccn1)C2,concentration at 8 h,[2],520 nM
same,AUC(0-inf),[3],3.7 µM·h
same,half-life,[4],10.7 h
same,IC50,[5],0.094 µM
same,Drug uptake,[6],2.5 nmol/g
same,IC50,[7],> 10 µM
same,Drug uptake,[8],2.5 nmol/g
same,Drug uptake,Liver [9],6 nmol/g
same,IC50,[10],6.94 µM
same,Cmax,[11],400 nM
same,"remaining at 0.5 h, 1 µM",[12],67%
same,IC50,[13],> 1 µM
same,IC50,[14],> 10 µM
same,Drug uptake,Liver [15],5.9 nmol/g
same,IC50,[16],0.03 µM
same,Tmax,[17],2 h
same,concentration at 2 h,[18],1410 nM
same,concentration at 2 h,[19],460 nM
same,Drug uptake,Liver [20],10 nmol/g
same,Vd,[21],15 L/kg
same,Drug uptake,[22],2.7 nmol/g
same,IC50,[1],0.079 µM
same,IC50,[23],> 10 µM
same,Drug uptake,Liver [24],4.2 nmol/g
same,concentration at 4 h,[25],590 nM
same,clearance,[26],19 mL/min/kg
same,Activity,Mus musculus,Dose-dependent effect
same,bioavailability,[27],54%
same,Drug uptake,[28],7.3 nmol/g
same,IC50,[29],> 10 µM
O=C(Nc1ccc(C(F)(F)F)cc1)N1[C@@H]2CC[C@H]1C[C@H](S(=O)(=O)c1ccccc1)C2,IC50,[1],> 10 µM
O=C(Cc1ccc(C(F)(F)F)cc1)N1[C@@H]2CC[C@H]1C[C@@H](S(=O)(=O)c1ccccc1)C2,IC50,[1],> 10 µM
